Usually pIC50 stands for −log10 of the IC50, conventionally taken in molar units.

This note sets out measurements from ChEMBL document CHEMBL4311940, “Design, Synthesis, and Biological Evaluation of 4-Methyl Quinazoline Derivatives as Anticancer Agents Simultaneously Targeting Phosphoinositide 3-Kinases and Histone Deacetylases” (J Med Chem, 2019).

Assay [1] deals with HCT-116. Nature of the assay: Antiproliferative activity against human HCT116 cells after 96 hrs by MTT assay. The conditions noted are these: HCT-116, 96 h. It counts as functional, cell-based. In general terms: Tetrazolium dyes change colour on reduction, which living cells bring about.
The next assay addresses Histone deacetylase 1 (Homo sapiens, UniProt Q13547). The experiment in a line: Inhibition of recombinant C-terminal His/FLAG-tagged HDAC1 (unknown origin) expressed in baculovirus infected Sf9 insect cells using Ac-peptide as substrate preincubated for 15 mins followed by substrate addition and measured after 1 hr.
Assay [2] addresses Phosphatidylinositol 4,5-bisphosphate 3-kinase catalytic subunit alpha isoform (Homo sapiens, UniProt P42336). The experiment in a line: Inhibition of recombinant human PI3Kalpha using PIP2 as substrate incubated for 1 hr by kinase-glo assay.
For assay [3], the system named is HCT-116. The experiment in a line: Potency index, ratio of IC50 for SAHA to test compound IC50 for human HCT116 cells. It counts as functional.
The subject of assay [4] is HCT-116. Nature of the assay: Induction of apoptosis in human HCT116 cells assessed as live cells at 500 nM after 48 hrs by Annexin V-FITC/propidium iodide staining-based flow cytometric analysis (reference value: 89.6%). It counts as functional. On the technique in general: Flow cytometry measures light scatter and fluorescence of single cells or particles in a stream.

Assay [5] relates to HCT-116. The experiment in a line: Induction of apoptosis in human HCT116 cells assessed as early apoptotic cells at 500 nM after 48 hrs by Annexin V-FITC/propidium iodide staining-based flow cytometric analysis (reference value: 1.33%). In kind it is functional.
Assay [6] deals with HCT-116. Nature of the assay: Induction of apoptosis in human HCT116 cells assessed as late apoptotic cells at 500 nM after 48 hrs by Annexin V-FITC/propidium iodide staining-based flow cytometric analysis (reference value: 3.87%). In kind it is functional.
Assay [7] concerns HCT-116. The experiment in a line: Induction of apoptosis in human HCT116 cells assessed as necrotic cells at 500 nM after 48 hrs by Annexin V-FITC/propidium iodide staining-based flow cytometric analysis (reference value: 5.23%). It counts as functional.
In assay [8] the test system is HCT-116. The experiment in a line: Induction of cell cycle arrest in human HCT116 cells assessed as accumulation at G2/M phase at 500 nM after 24 hrs by propidium iodide/RNase staining-based FACS analysis. In kind it is functional. Summed up: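 HCT116 cells cultured overnight in 6-well plates, exposed to compound at various concentrations for 24 h; FxCycle PI/RNase staining and flow cytometry for cell cycle phase distribution.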

The subject of a further assay is THP-1. The experiment in a line: Antiproliferative activity against human THP1 cells after 96 hrs by MTT assay. In kind it is functional, cell-based. The conditions noted are these: THP-1, 96 h.
In another assay the test system is K562. The experiment in a line: Antiproliferative activity against human K562 cells after 96 hrs by MTT assay. It counts as functional, cell-based. The settings on record: K562, 96 h.
A further assay concerns MCF7. The experiment in a line: Antiproliferative activity against human MCF7 cells after 96 hrs by MTT assay. In kind it is functional, cell-based. The conditions noted are these: MCF7, 96 h.
In another assay the test system is MDA-MB-453. Nature of the assay: Antiproliferative activity against human MDA-MB-453 cells after 96 hrs by MTT assay. In kind it is functional, cell-based. The settings on record: MDA-MB-453, 96 h.
The next assay concerns HCT-8. The experiment in a line: Antiproliferative activity against human HCT8 cells after 96 hrs by MTT assay. The settings on record: HCT-8, 96 h. It counts as functional, cell-based.
The next assay has as its system U-87 MG. Nature of the assay: Antiproliferative activity against human U87 cells after 96 hrs by MTT assay. In kind it is functional, cell-based, U-87MG ATCC.
For a further assay, the system named is NCI-H460. The experiment in a line: Antiproliferative activity against human NCI-H460 cells after 96 hrs by MTT assay. It counts as functional, cell-based. The conditions noted are these: NCI-H460, 96 h.
In a further assay the test system is NCI-H1299. The experiment in a line: Antiproliferative activity against human NCI-H1299 cells after 96 hrs by MTT assay. The conditions noted are these: NCI-H1299, 96 h. In kind it is functional, cell-based.
In the next assay the test system is Capan-2. Nature of the assay: Antiproliferative activity against human Capan2 cells after 96 hrs by MTT assay. In kind it is functional, cell-based. The settings on record: Capan-2, 96 h.
A further assay deals with SW1990. Nature of the assay: Antiproliferative activity against human SW1990 cells after 96 hrs by MTT assay. In kind it is functional, cell-based. The conditions noted are these: SW1990, 96 h.
The next assay has as its system DU-145. Nature of the assay: Antiproliferative activity against human DU145 cells after 96 hrs by MTT assay. In kind it is functional, cell-based. The conditions noted are these: DU-145, 96 h.
The next assay has as its system HGC-27. The experiment in a line: Antiproliferative activity against human HGC27 cells after 96 hrs by MTT assay. It counts as functional, cell-based. The settings on record: HGC-27, 96 h.
The next assay deals with HepG2. Nature of the assay: Antiproliferative activity against human HepG2 cells after 96 hrs by MTT assay. In kind it is functional, cell-based. The conditions noted are these: HepG2, 96 h.
A further assay has as its system Huh-7. The experiment in a line: Antiproliferative activity against human HuH7 cells after 96 hrs by MTT assay. It counts as functional, cell-based. The settings on record: Huh-7, 96 h.
The subject of another assay is Bel-7402. Nature of the assay: Antiproliferative activity against human Bel7402 cells after 96 hrs by MTT assay. In kind it is functional, cell-based. The conditions noted are these: Bel-7402, 96 h.

pIC50: −log10 of the molar value. Activity calls are given as the source filed them. The rule behind the calls is not given here.

Histone deacetylase 1, sequence (Q13547 whole entry, canonical isoform): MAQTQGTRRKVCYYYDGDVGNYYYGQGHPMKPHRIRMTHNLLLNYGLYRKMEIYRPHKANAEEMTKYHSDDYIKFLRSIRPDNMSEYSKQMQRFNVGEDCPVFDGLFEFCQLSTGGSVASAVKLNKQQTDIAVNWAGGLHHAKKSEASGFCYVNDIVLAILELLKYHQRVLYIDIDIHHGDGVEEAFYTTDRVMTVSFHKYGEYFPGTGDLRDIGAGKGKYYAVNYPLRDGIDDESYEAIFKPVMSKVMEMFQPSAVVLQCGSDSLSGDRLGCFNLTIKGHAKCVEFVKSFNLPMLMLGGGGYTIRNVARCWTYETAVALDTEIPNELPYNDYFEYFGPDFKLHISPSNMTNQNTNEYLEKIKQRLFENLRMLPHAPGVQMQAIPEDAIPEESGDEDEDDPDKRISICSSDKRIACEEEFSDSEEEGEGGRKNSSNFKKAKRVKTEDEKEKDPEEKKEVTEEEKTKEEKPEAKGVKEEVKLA
Phosphatidylinositol 4,5-bisphosphate 3-kinase catalytic subunit alpha isoform, sequence (P42336 whole entry, canonical isoform): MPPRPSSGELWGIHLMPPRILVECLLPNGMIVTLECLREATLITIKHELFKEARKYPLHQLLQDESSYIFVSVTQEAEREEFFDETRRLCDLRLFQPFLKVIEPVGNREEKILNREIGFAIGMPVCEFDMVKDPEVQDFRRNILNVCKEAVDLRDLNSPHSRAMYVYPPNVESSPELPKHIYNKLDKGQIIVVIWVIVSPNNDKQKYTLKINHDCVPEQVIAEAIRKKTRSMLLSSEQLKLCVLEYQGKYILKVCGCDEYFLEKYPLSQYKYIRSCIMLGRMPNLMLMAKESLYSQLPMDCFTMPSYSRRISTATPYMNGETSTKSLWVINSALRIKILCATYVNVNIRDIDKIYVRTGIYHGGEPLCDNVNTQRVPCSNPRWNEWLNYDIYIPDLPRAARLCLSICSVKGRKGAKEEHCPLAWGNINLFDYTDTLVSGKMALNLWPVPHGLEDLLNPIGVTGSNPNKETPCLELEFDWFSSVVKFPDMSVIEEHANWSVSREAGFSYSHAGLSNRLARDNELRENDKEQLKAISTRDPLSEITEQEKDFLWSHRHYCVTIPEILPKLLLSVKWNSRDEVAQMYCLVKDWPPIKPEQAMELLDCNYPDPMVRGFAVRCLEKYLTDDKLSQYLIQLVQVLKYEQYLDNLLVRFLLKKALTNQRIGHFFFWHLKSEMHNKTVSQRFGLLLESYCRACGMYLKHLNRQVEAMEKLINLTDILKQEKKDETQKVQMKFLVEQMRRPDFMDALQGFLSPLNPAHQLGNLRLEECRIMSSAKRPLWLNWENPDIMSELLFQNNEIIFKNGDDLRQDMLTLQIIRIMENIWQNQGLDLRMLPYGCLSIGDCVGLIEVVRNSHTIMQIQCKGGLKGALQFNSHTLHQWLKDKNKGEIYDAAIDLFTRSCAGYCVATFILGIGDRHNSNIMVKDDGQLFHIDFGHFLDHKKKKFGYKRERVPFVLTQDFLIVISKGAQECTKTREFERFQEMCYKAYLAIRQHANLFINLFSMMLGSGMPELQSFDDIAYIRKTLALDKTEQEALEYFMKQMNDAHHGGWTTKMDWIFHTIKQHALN

On to `COc1ccc(-c2cc(OCCCCCCC(=O)NO)c3ncnc(C)c3c2)cn1`, for which the negative logarithm of the IC50 (pIC50) was 6.85 in the assay with HCT-116 [1], 8.89 at Histone deacetylase 1 and 6.99 in assay [2]. For the same compound, the “Ratio IC50” value with HCT-116 [3] is recorded as 10.
Consider `Nc1cc(C(F)(F)F)c(-c2cc(N3CCOCC3)nc(N3CCOCC3)n2)cn1` [BUPARLISIB], for which the pIC50 in the assay with HCT-116 [1] was 5.89; in the assay on THP-1, 4.92; in the assay on K562 it was 5.10; in the assay on MCF7, 5.24; with MDA-MB-453, 6.43; in the assay with HCT-8 it was 5.77. Also, the negative logarithm of the IC50 (pIC50) is 5.32 with U-87 MG; 5.49 in the assay on NCI-H460; 5.44 with NCI-H1299; 4.38 in the assay with Capan-2; 5.89 with SW1990; 4.35 in the assay with DU-145. In addition, the pIC50 was 6.00 in the assay on HGC-27, 5.49 with HepG2, 5.70 in the assay with Huh-7 and 4.89 in the assay on Bel-7402. The Activity was 84.7% in the assay on HCT-116 [4], 5.22% with HCT-116 [5], 6.61% in the assay on HCT-116 [6] and 3.46% in the assay with HCT-116 [7]. Moreover, the result with HCT-116 [8] was Active.
